# OX1R antag-1 – antagonists of human orexin 1 receptor (OX1R); O43613; OX1R-expressing cells, FRET antagonist read-out; inhibition, % at 6.6 µM; 1.8% of 330,000 active; in the data active means inhibition mostly above about 38%, no sharp cut-off; inactive means mostly below about 40%;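 further: 0% = agonist challenge alone and 100% = reference antagonist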
# Target sequence (O43613 whole entry, looked up): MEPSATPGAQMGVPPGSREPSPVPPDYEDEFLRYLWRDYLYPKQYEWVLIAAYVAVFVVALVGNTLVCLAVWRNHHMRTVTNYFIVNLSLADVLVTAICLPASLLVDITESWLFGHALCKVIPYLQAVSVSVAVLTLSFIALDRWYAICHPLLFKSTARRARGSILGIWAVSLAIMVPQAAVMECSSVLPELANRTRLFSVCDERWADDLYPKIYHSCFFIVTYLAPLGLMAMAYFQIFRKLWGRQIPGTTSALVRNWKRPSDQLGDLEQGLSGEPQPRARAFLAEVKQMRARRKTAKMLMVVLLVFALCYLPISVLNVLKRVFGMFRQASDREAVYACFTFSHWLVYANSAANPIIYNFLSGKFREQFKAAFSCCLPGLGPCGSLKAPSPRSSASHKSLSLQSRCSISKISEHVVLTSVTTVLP
# CHO-K1 Ca antag – nonselective inhibitor or artifact in parental CHO-K1 cells; inhibition, % at 3 µM; AID 602250; 0.6% of 360,000 active; ATP-induced calcium, Fluo-8 fluorescence;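 active means inhibition above a per-plate cutoff, the plate's mean sample inhibition plus 3 SD, cut at about 24% in these data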;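 further: 0% = DMSO plus EC80 ATP and 100% = DMSO alone without ATP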
# M1 PAM parental – M1 PAM counterscreen hit in parental CHO-K1 cells. ATP EC20, Fluo-8 calcium fluorescence; 0% at ATP EC20, 100% at ATP max. activation, % at 3 µM. 0.02% of 360,000 active;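 active means activation above the run cutoff, the mean activation of all test compounds plus 3 SD, cut at about 40% in these data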;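 further: peak over basal fluorescence ratio in a 140 s read after ATP addition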
# OX1R antag-2 – blocks the human orexin 1 receptor | O43613 | CHO/OX1R cells, Fluo-8 calcium fluorescence, orexin A | inhibition, % at 5 µM | 0.43% of 330,000 active | AID 434989;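 active means inhibition above its plate's threshold, mean inhibition of all tested compounds on the plate plus 3 SD, cut at about 37% in these data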;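 further: 0% = orexin A challenge wells and 100% = SB-334867-A antagonist wells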
# CHO parental Ca – counter-screen: ATP calcium response change in parental CHO cells; parental CHO-K1, ATP-induced calcium, Fluo-8 fluorescence; inhibition, % at 5.6 µM; 0.63% of 330,000 active;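 active means inhibition above that plate's mean sample inhibition plus 3 SD, cut at about 26% in these data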;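 further: 0% = ATP-challenged DMSO wells and 100% = DMSO wells without ATP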
#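 Measured by: calcium-sensitive Fluo-8 fluorescence / Test system: CHO parental line / Controls: ATP-challenged DMSO wells low, unchallenged DMSO wells high / Measure: % inhibition / Compound: single nominal dose of 5.6 µM per compound / Replicates: single well per compound, no replicates / Reagent: ATP as calcium-mobilizing challenge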
# M1 ag parental – counter-screen for M1 agonists: effect in parental CHO-K1 cells. Fluo-8 calcium fluorescence; scaled to maximal ATP response, vehicle zero. activation, % at 3 µM. 0.48% of 360,000 active. AID 602248; in the data active means activation above about 15%;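 further: untransfected CHO-K1 host cells lacking M1 receptor as counterscreen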
# * = called active by the depositor; · = not tested or not shown. An excerpt weighted towards active compounds, which were near 2.9% of everything screened.
SMILES,OX1R antag-1,CHO-K1 Ca antag,M1 PAM parental,OX1R antag-2,CHO parental Ca,M1 ag parental
O=C(CCC(=O)c1ccc(Br)cc1)Nc1cccc(C(F)(F)F)c1,14.4,-7.8,14.7,-22.5,-9.0,0.4
N=C(N)c1ccc(/C=C/c2ccc(C(=N)N)cc2O)cc1,46.3*,-8.2,12.6,-6.7,-7.2,0.0
COc1ccc(N2CCc3c(C)nc4c(OC)cccc4c32)cc1,70.4*,2.8,-9.0,-5.4,5.8,1.7
COc1ccc(NC(=O)C2CCCN2S(=O)(=O)c2cccc3nsnc23)c(OC)c1 (stereo not drawn),56.7*,-10.8,18.4,-12.5,-22.6,0.9
O=C(CSc1cccc[n+]1[O-])Nc1ccc([N+](=O)[O-])cc1Cl,65.3*,-7.1,9.3,-13.8,-5.8,0.1
CC(=O)/C(N=Nc1ccc(C(=O)O)cc1[N+](=O)[O-])=C(\C)O,40.6*,-6.0,-6.1,-2.2,-3.5,0.4
O=C(CCC(=O)N(CC(=O)NC1CCCC1)C1CCCC1)Nc1ccccn1,4.4,-3.8,13.9,-24.9,-5.8,0.0
Cc1cc(C(C)C)n2c(nc3ccccc32)c1C#N,10.9,·,·,-16.5,-6.7,·
COc1ccc(C2/C(=C(/O)c3ccc4c(c3)CC(C)O4)C(=O)C(=O)N2CCCn2ccnc2)cc1OC (stereo not drawn),·,-4.4,-5.1,·,·,5.9
CCOC(=O)c1c(-c2ccccc2)nnn1-c1nc(OCC)nc(N2CCCCC2)n1,6.7,53.8*,-1.0,-25.2,52.1*,7.7
Cc1ccc(S(=O)(=O)N2CCC[C@H]2C(=O)NC2CCCCC2)cc1,·,-13.3,10.3,·,·,1.1
CCC(C)NC(=O)NCc1ccccc1F (stereo not drawn),4.0,-11.9,24.9,-16.3,-6.0,3.0
Cc1nc2nc[nH]n2c(=O)c1NS(=O)(=O)c1ccc([N+](=O)[O-])cc1,44.2*,-0.4,15.8,-8.0,-9.2,1.1
Cc1cc(C)c(C)c(S(=O)(=O)N2CCN(C(=O)c3ccccc3OCc3c(C)noc3C)CC2)c1C,1.3,-24.1,-6.0,-15.6,-24.2,-0.6
CC1CCCC(C)N1C(=O)COC(=O)c1cc([N+](=O)[O-])ccc1N1CCOCC1 (stereo not drawn),42.9,-0.1,2.0,-28.8,-15.5,2.2
O=C(Nc1ccc(N2CCN(C(=O)c3ccc(Cl)cc3)CC2)cc1)c1ccc2c(c1)OCCO2,26.5,-5.8,15.8,17.9,7.9,8.3
CC1(C(=O)Nc2cnc3ccccc3c2)CCN1Cc1cc2ccccc2o1 (stereo not drawn),·,34.8*,-16.2,·,·,2.7
CCN1CCCC1CNC(=O)c1cc2cc(F)ccc2[nH]1 (stereo not drawn),-1.1,-2.0,-8.9,-20.9,-8.6,0.4
COc1cc2nc(/C=C/c3ccc(N(C)C)cc3)sc2cc1SC,26.8,-0.6,9.0,60.2*,51.8*,5.1
CC(C)C1O/C(=N/C(=O)Nc2ccc(Cl)c(Cl)c2)NC1=O (stereo not drawn),10.7,19.4,7.2,37.9,43.6*,5.0
CCC(=O)N(CC)C1=C(O)c2ccccc2C(=O)C1=O,57.9*,-13.2,-4.8,-0.7,-0.1,0.6
O=C(c1cccc(C(F)(F)F)c1)N1CCC(O)(CS(=O)(=O)Cc2ccccc2)CC1,10.1,-8.0,20.9,-6.8,-4.0,1.3
CCCCCCn1nc(C(=O)OCC(=O)NC2CCS(=O)(=O)C2)c2ccccc2c1=O (stereo not drawn),20.0,-3.8,3.6,-14.9,0.8,1.3
Cc1cc(-c2ccccc2)n2nc(N)nc2n1,-0.9,-10.6,0.0,0.6,-9.5,0.2
CCc1ccc(CNC(=O)CCCn2c(=O)c3cccn3c3cccnc32)cc1,9.7,0.4,-14.4,-15.7,-25.3,3.6
COc1cc(OC)cc(C(=O)N[C@H](C(=O)Nc2cc(F)ccc2C)C(C)C)c1,10.4,-7.1,3.4,-18.3,-5.6,0.6
COc1ccc(N(C)S(=O)(=O)c2cccc(C(=O)OCC(=O)c3c(N)n(C)c(=O)n(C)c3=O)c2)cc1,12.5,8.1,-15.6,20.4,0.0,20.6*
N=c1n(Cc2ccc(Cl)cc2)c2ccccc2n1CC(O)COc1ccccc1 (stereo not drawn),6.9,8.6,20.0,74.5*,71.6*,9.6
O=C(/C=C/c1ccc(N2CCC(c3ccccc3)=N2)cc1)c1ccccc1,7.5,·,·,79.5*,73.1*,·
Cc1cc(NC(=O)CSc2cc(Cl)ccc2Cl)n(-c2ccccc2)n1,19.1,25.1*,-3.7,-20.2,-19.0,2.6

# Screening results: PubChem, The Scripps Research Institute Molecular Screening Center
